Assay outcomes as filed in PubChem.
bCat nuc transl – modulators of beta-catenin nuclear translocation | HeLa beta-catenin nuclear translocation, immunofluorescence imaging | nuclear translocation activity, % at 5 µM | 190,000 tested, 0.3% active | AID 1665;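 active = nuclear translocation activity above 50% at 5 µM, with a well cell count of 50 or more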;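 note: per-cell ratio of nuclear to cytoplasmic median beta-catenin stain intensity; plate controls were DMSO negative control for no effect and GSK-3 inhibitor IX positive control for full effect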
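Test system: HeLa cells, endogenous beta-catenin; Compound: single 5 µM dose plus 0.02–20 µM confirmation series; Times: compound exposure 24 h at 37°C; Signal: fluorescence imaging of beta-catenin antibody stain plus DAPI; Read-out: % activation, nuclear-to-cytoplasmic median beta-catenin signal ratio per cell.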
MT stabilizer – microtubule stabilizers in HeLa cells; HeLa tubulin immunostaining HCS, 24 h; share of cells brighter than vehicle mean+2SD; 200,000 tested, 0.83% active; % tubulin-high responders, % at 10 µM;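 active = plate Z-score above 3 for both tubulin-high and condensed-nucleus cell shares, with cell loss under 80%, at 10 µM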;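 note: anti alpha tubulin signal scored within the nucleus-defined area of each cell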
ABCG2 block – human ABCG2 inhibition, ABCB1 as counter-screen | 190,000 tested, 0.1% active | Q9UNQ0 | inhibition, % at 6.6 µM | IgMXP3 cells, JC-1 efflux, flow cytometry;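 active = inhibition above 80%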;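 note: 0% = DMSO and 100% = nicardipine control wells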
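test system = two drug-resistant human cell lines, ABCG2 and ABCB1 | amount = 3 million cells/mL final, two lines in 1:1 ratio | reagent = JC-1 transporter substrate | doses = one concentration, 6.6 µM final | incubation = 10 min at 25 °C | signal = flow cytometric JC-1 green MFI at 530 nm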
ABCB1 block – inhibitors of human ABCB1 transporter, ABCG2 counter-screen; 190,000 tested, 0.067% active; CCRF-Adr cells, JC-1 efflux, flow cytometry; inhibition, % at 6.6 µM; P08183; AID 1326; in the data active = inhibition above about 40%;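 note: 0% = vehicle and 100% = reference inhibitor; higher value means more JC-1 retained so stronger ABCB1 efflux block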
Target sequence (P08183 whole entry, looked up): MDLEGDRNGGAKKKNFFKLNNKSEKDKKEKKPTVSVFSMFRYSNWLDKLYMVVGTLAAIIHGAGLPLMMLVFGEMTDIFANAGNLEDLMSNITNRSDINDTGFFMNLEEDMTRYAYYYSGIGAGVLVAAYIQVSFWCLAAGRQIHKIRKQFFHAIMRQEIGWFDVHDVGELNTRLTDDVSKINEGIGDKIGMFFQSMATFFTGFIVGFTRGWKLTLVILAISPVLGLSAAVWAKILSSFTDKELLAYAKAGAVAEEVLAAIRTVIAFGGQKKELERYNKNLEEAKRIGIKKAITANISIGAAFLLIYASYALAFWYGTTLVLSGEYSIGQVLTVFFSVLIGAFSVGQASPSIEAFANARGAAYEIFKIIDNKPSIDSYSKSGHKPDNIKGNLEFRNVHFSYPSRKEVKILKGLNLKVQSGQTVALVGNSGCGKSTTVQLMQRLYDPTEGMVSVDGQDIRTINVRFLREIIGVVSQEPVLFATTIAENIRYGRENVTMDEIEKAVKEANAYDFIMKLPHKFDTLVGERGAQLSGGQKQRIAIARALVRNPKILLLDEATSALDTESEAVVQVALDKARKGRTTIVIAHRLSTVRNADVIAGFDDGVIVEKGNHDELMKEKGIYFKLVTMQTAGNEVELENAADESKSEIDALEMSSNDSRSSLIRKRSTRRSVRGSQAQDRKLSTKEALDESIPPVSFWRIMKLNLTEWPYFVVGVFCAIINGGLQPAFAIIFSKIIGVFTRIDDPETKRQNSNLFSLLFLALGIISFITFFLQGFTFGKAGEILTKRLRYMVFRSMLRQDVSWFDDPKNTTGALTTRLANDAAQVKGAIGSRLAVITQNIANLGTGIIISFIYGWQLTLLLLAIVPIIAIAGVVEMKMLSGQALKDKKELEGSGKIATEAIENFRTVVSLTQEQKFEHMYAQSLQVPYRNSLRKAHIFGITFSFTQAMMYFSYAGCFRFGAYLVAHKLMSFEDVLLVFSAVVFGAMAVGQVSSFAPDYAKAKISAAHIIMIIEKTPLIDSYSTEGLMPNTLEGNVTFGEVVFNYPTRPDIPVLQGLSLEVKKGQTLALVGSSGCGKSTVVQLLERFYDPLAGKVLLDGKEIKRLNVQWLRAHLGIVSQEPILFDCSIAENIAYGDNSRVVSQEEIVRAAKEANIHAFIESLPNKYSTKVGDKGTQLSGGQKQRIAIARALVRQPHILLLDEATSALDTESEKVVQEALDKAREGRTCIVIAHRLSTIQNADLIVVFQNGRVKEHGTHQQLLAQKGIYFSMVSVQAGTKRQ
Arbovirus inh – antivirals against arbovirus infection; inhibition, % at 10 µM; arbovirus infection cell-based antiviral screen; 200,000 tested, 0.37% active; in the data active = inhibition above about 30%
Autophagy HCS – autophagy modulation, high-content screen | MEF GFP-LC3 puncta imaging; test concentration mostly 10 µM | calls only at 10 µM (by protocol) | 190,000 tested, 0.98% active;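 active = percentage of spot-positive cells more than 3 SD above its plate mean, without a fluorescence outlier flag or 80% toxicity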;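 note: spot-positive cell cutoff set from DMSO-treated cells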
* hit, by the source's call; i = inactive; nt = no result shown; + = active, no number. An excerpt weighted towards active compounds, which were near 2.1% of everything screened.

SMILES	bCat nuc transl	MT stabilizer	ABCG2 block	ABCB1 block	Arbovirus inh	Autophagy HCS
CCCCCCn1c(=O)c(-c2ccccc2)c(O)c2ccccc21	-3	1	2	0	54*	i
CCN1CCN(CCCOc2ccc(-c3ccccc3)cc2)CC1	nt	2	3	1	-42	+
Cc1cccc(CNCc2ccccc2)c1	-3	5	2	0	0	i
CS(=O)(=O)C1=NSC2=NC(=O)/C(=C\c3cccn3-c3ccccc3Cl)C(=N)N21	0	3	-2	-1	51*	i
O=C(NCc1ccccc1)C(c1ccc(F)cc1)N(Cc1ccc2c(c1)OCO2)C(=O)Cn1nnc(-c2cccs2)n1 (stereo not given)	-2	3	11	1	3	i
Fc1cccc(F)c1-n1c(CN2CCCCC2)csc1=S	-2	16*	5	1	-10	i
Cc1c(N=Cc2nc3ccccc3n2C)c(=O)n(-c2ccccc2)n1C	nt	2	90*	2	2	i
O=C(Cc1ccc(F)cc1)Nc1cccc(-c2cn3c(n2)SCC3)c1	0	4	20	9	-10	i
O=C(COC(=O)c1ccc(NS(=O)(=O)c2cccs2)cc1)NCc1ccco1	111*	nt	nt	nt	nt	nt
C=CCSc1nnc(NC(=O)CSc2nc3ccccc3o2)s1	-1	4	-1	0	36*	i
COCCCN=C1NN=C(c2cc(C)n(Cc3ccccc3Cl)c2C)CS1	76*	15*	4	2	-4	+
CCCn1c(=NC(=O)c2c(-c3c(F)cccc3Cl)noc2C)c(C(=O)OCC)cc2c(=O)n3ccccc3nc21	-2	7	-12	-2	-26	+
O=C(O)CCC(=O)Nc1nc2ccccc2s1	-9	2	2	0	0	i
CSc1cccc(CN2CCC(CO)(Cc3cccc(C(F)(F)F)c3)CC2)c1	-1	4	3	1	-29	i
CCOC(=O)c1c(NC(=O)CSc2ncnc3ccccc23)sc(C)c1C	nt	2	9	2	-2	i
CCOC(=O)c1[nH]c(C)c(C(=O)N2CCc3ccccc32)c1C	83*	29*	2	0	-17	i
CCn1c(=O)cc(SCC(=O)NCc2ccco2)c2ccccc21	55*	46*	4	1	-19	+
O=S(=O)(Nc1ccc2c(c1)nc1n2CCN(Cc2ccccc2)C1)c1ccc(Cl)cc1	-6	30*	34	0	4	i
Cc1ccccc1S(=O)(=O)Nc1ncnc2scc(-c3ccccc3)c12	-1	3	-3	-1	58*	i
CC(C)c1ccc(OCc2cccc(C(=O)N/N=C/c3cccnc3)c2)cc1	7	4	9	0	-15	i
CC(C)n1cc(/C=C2\NC(=O)N(c3cccc(Cl)c3)C2=O)c2ccccc21	nt	22*	-1	0	-20	+
COc1cc(CNCCN2CCOCC2)ccc1OCc1ccccc1Cl	3	4	2	1	-16	i
CCOc1ccccc1NC(=O)CSc1nnc(Cn2c(=O)sc3ccccc32)n1C	-3	2	12	2	-1	i
CCOC(=O)c1c(NC(=O)CC2Nc3ccccc3NC2=O)sc(C)c1C (stereo not given)	-2	2	2	nt	-2	+
CCOC(=O)c1sc(C)c(C(=O)NC2CCCCC2)c1N	118*	3	1	0	-2	i
SMILES	bCat nuc transl	MT stabilizer	ABCG2 block	ABCB1 block	Arbovirus inh	Autophagy HCS
Cc1ccc(S(=O)(=O)N2CCN(Cc3cc(C(C)C)ccc3O)CC2)cc1	-2	5	8	3	30*	i
C#CCOCCOCCOCCNc1nc(N2CCN(C(=O)[C@H]([C@@H](C)CC)n3cc([C@@H](N)CO)nn3)CC2)nc(N2CCN(C(=O)[C@H](Cc3ccc(O)cc3)n3cc([C@@H](N)CC(C)C)nn3)CC2)n1	2	2	-1	0	5	i
CCN1CCCC1CNC(=O)c1cc2c(-c3ccc(Cl)cc3)nn(C)c2s1 (stereo not given)	nt	4	4	0	-27	+
CCOCC(=O)Nc1ccc(OCc2ccccc2)cc1	1	6	2	0	-13	+
O=c1oc(-c2cccs2)nc2sc3c(c12)CCC3	2	3	0	0	10	i
O=C(O)Cn1cc(/C=c2/sc3nc4ccccc4n3c2=O)c2ccccc21	nt	2	-8	-4	6	i
N/C(=N\c1nc(CSc2nnnn2-c2ccccc2)cc(=O)[nH]1)Nc1ccccc1	1	3	3	1	0	i
O=C(Nc1ccccc1F)c1ccc(OCc2ccccc2)cc1	-1	2	nt	nt	-3	+
COc1ccc(C2=NOC(C(=O)NCc3ccccc3)C2)cc1 (stereo not given)	154*	7	1	0	-15	i
O=C1Nc2ccc(Cl)cc2C(=O)C1(F)c1ccccc1 (stereo not given)	-1	nt	nt	nt	nt	nt
O=C(c1cc(-c2cccs2)nc2ccccc12)N1CCN(c2ccccc2)CC1	25	19*	5	3	-8	i
O=Cc1c(N2CCN(c3ccccc3)CC2)nc2ccccn2c1=O	-2	5	34	1	1	+
Cc1ccc(-n2c(C)nc3c(cnn3-c3ccc(C)c(C)c3)c2=O)cc1C	nt	3	7	1	10	i
CCn1c2ccccc2c2cc(NC(=O)CSc3nnc(-c4ccccc4)o3)ccc21	-5	16*	-1	0	-10	i
Cc1ccccc1OCc1nc2ccccc2c(=O)n1/N=C/c1cn[nH]c1-c1ccccc1	-3	2	16	9	-33	+
COc1ccccc1/C=C1\NC(=S)N(CC2CCCO2)C1=O (stereo not given)	-4	2	1	0	-2	i
N#Cc1ccc(-c2cccs2)nc1SCc1cccnc1	135*	nt	nt	nt	nt	nt
O=c1c2c3c(sc2nc2n1CCC2)CCCCC3	1	1	8	2	8	+
C/C(CC1CC2=C(CC1(C)C)C(C)(C)CCC2)=N\NC(N)=S (stereo not given)	nt	1	4	1	-18	+
CCC(=O)N/C(=N/c1nc(C)cc(C)n1)Nc1ccccc1	1	nt	nt	nt	nt	nt
CCn1c(=O)cc(SCC(=O)NCc2ccc(C)o2)c2ccccc21	nt	35	19	0	-7	i
O=C(CC12CC3CC(CC(Br)(C3)C1)C2)OCCN1CCCCC1	-3	2	3	0	7	+
O=C(NNS(=O)(=O)c1ccc(Br)cc1)NC1CCCCC1	nt	2	-1	0	0	i
COc1ccc(/C(C)=N\n2cnnc2)cc1	-4	2	1	0	-1	i
Cc1ccc(O)c(-c2cc(-c3cccc(Br)c3)n[nH]2)c1	0	18*	0	0	-35	i
O=C(NCCCNC(=O)c1cncc(O)c1)c1cncc(O)c1	0	5	0	0	21	i
CCCN1CCN(c2ncnc3c2nnn3Cc2ccccc2)CC1	72*	58*	0	1	-25	i
